Reference: ChEMBL document CHEMBL5104221, “ATP Mimetic Attack on the Nucleotide-Binding Domain to Overcome ABC Transporter Mediated Chemoresistance” (ACS Med Chem Lett, 2022)
Active and inactive are the calls of the source. The calls are words filed in the database; no cut-off is given here.

Key:
HCT-116 [1] = experiment: Cytotoxicity against human HCT-116 cells overexpressing human BCRP incubated for 48 hrs by MTT assay; assay type: functional, cell-based; details: HCT-116, 48 h
HCT-116 [2] = experiment: Cytotoxicity against human HCT-116 cells assessed as reduction on cell viability at 100 uM incubated for 48 hrs in presence of paclitaxel by MTT assay; assay type: functional, cell-based
How it was run: (§1)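 Wild-type HCT116 cells were exposed for 48 h in OptiMEM, with or without paclitaxel. Viability was read by MTT and normalised to wells containing 0.5% DMSO, taken as 100%.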

[3] = Cytotoxicity against human HEK293 cells incubated for 48 hrs by MTT assay; assay type: toxicity, cell-based
HCT-116 [4] = experiment: Cytotoxicity against in human HCT-116 cells overexpressing human BCRP assessed as DNA damage by measuring fluorescence intensity at 100 uM incubated for 30 mins by Hoechst 33342 staining accumulation assay; assay type: functional, cell-based
How it was run: (§2)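 Hoechst 33342 retention measured in paclitaxel-resistant HCT116tax cells and in HCT116 cells transfected with MDR1- or BCRP-expressing plasmids. The dye was read by its blue fluorescence without washing. Tariquidar (1 μM) and sodium orthovanadate (500 μM) served as reference inhibitors. Accumulation is expressed relative to the vanadate-induced fluorescence difference, set as 100%.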

[5] = Cytotoxicity against paclitaxel-resistant human HCT116tax cells incubated for 48 hrs by MTT assay; assay type: functional, cell-based
HCT-116 [6] = experiment: Cytotoxicity against human HCT-116 cells overexpressing human MDR1 assessed as DNA damage by measuring fluorescence intensity at 100 uM incubated for 30 mins by Hoechst 33342 staining accumulation assay; assay type: functional, cell-based; how it was run: as §2
HCT116tax = experiment: Cytotoxicity against paclitaxel-resistant human HCT116tax cells assessed as reduction on cell viability at 100 to 200 uM incubated for 48 hrs in presence of paclitaxel by MTT assay; assay type: functional, cell-based; details: dose 100-200 µM
[7] = Cytotoxicity against paclitaxel-resistant human HCT116tax cells assessed as DNA damage by measuring fluorescence intensity incubated for 30 mins by Hoechst 33342 staining accumulation assay; assay type: functional, cell-based; details: 0.5 h; how it was run: as §2
HCT-116 [8] = experiment: Cytotoxicity against human HCT-116 cells incubated for 48 hrs by MTT assay; assay type: functional, cell-based; details: HCT-116, 48 h; how it was run: as §1
HCT-116 [9] = experiment: Cytotoxicity against human HCT-116 cells overexpressing human MDR1 incubated for 48 hrs by MTT assay; assay type: functional, cell-based; details: HCT-116, 48 h

| Compound | EC50 (HCT-116 [1]) [µM] | Activity (HCT-116 [2]) | EC50 at 48 h [3] [µM] | Activity (HCT-116 [4]) | EC50 [5] [µM] | Activity (HCT-116 [6]) | Activity (HCT116tax) | IC50 [7] [µM] | EC50 (HCT-116 [8]) [µM] | EC50 (HCT-116 [9]) [µM] |
| --- | --- | --- | --- | --- | --- | --- | --- | --- | --- | --- |
| CC(C)[C@@H]1NC(=O)[C@@H]2CCCN2C1=O | > 100 | Active | > 100 | Active | > 100 | Active | Active | 6.2 | > 100 | > 100 |
| ORTHOVANADATE |  |  |  | Active |  | Active |  |  |  |  |
| NC(=O)c1ncn([C@@H]2O[C@H](CO)[C@@H](O)[C@H]2O)c1N [ACADESINE] | > 100 | Active | > 100 | Active | > 100 | Active | Active | 5.3 | > 100 | > 100 |
| Nc1ncnc2c1ncn2[C@@H]1O[C@H](COP(=O)(O)O)[C@@H](O)[C@H]1O [ADENOSINE PHOSPHATE] | > 100 | Active | > 100 | Active | > 100 | Active | Active | 3.2 | > 100 | > 100 |
| Nc1ncnc2c1ncn2COCCO | > 100 | Active | > 100 | Active | > 100 | Active | Active | 7.3 | > 100 | > 100 |
| NC(=O)c1ncn([C@@H]2O[C@H](CO)[C@@H](O)[C@H]2O)n1 [RIBAVIRIN] | > 100 | Active | > 100 | Active | > 100 | Active | Active | 5 | > 100 | > 100 |
